Assay results collected from several papers.
Protocols differ between the studies behind these lines.
Observed: microbial growth

`O=C1NC(=S)S/C1=C\c1ccc(-c2ccc(N(c3ccccc3)c3ccccc3)cc2)c2ccccc12` has an MIC of 1000 µg/mL (Streptococcus pyogenes; broth dilution; ATCC19615).
`O=c1[nH]c(NCc2ccc(Cl)c(Cl)c2)nc2ncn(CCN3CCOCC3)c12` has an MIC of over 32 µg/mL (Bifidobacterium; agar dilution; 48 h).
`O=C1NC(=S)N/C1=C\c1c2ccccc2c(-c2ccc(N(c3ccccc3)c3ccccc3)cc2)c2ccccc12` gave an MIC of over 1000 µg/mL (Streptococcus mutans; broth dilution; ATCC25175).
The MIC of `C[C@@H](O)[C@H]1C(=O)N2C(C(=O)O)=C(S[C@@H]3CN[C@H](C(=O)N(C)C)C3)[C@H](C)[C@H]12` is reported as over 64 µg/mL (Stenotrophomonas maltophilia; broth dilution; clinical isolate).
With `CC(C)Oc1c(NC(=O)c2ccc(NC(=O)[C@H](CC(N)=O)NC(=O)c3ccc(NC(=O)c4ccc(C#N)cn4)cc3)cc2)ccc(C(=O)Nc2ccc(C(=O)O)cc2)c1O` the MIC was 0.25 µg/mL (Klebsiella aerogenes; DSM30053).
`O=C1NC(=S)S/C1=C\c1c2ccccc2c(-c2ccc(N(c3ccccc3)c3ccccc3)cc2)c2ccccc12` gave an MIC of over 1000 µg/mL (Streptococcus pyogenes; broth dilution; ATCC19615).
For `CCCCCCC/C=C/C(=O)N1C(=O)/C(=C(/C)O)C(=O)C1CO` (stereo not drawn), the MIC was over 200 µg/mL (Stenotrophomonas maltophilia; ATCC13637).
The MIC of `CNC(=O)c1cc(Oc2ccc(NC(=O)Nc3ccc(Cl)c(C(F)(F)F)c3)cc2)ccn1` is reported as over 100 µM (Klebsiella aerogenes; DSM30053).
The MIC of `O=c1[nH]c(NCc2ccc(Cl)c(Cl)c2)nc2ncn(CCCCCN3CCOCC3)c12` is reported as over 32 µg/mL (Bifidobacterium; agar dilution; 48 h).
`CCCCCCC/C=C/C(=O)N1C(=O)/C(=C(/C)O)C(=O)C1CCC(=O)O` (stereo not drawn) gave an MIC of 200 µg/mL (Stenotrophomonas maltophilia; ATCC13637).
For `C/C(=C\c1ccc(C#N)cc1)C(=O)Nc1ccc(C(=O)N[C@@H](CC(N)=O)C(=O)Nc2ccc(C(=O)Nc3ccc(C(=O)Nc4ccc(C(=O)O)cc4)c(O)c3OC(C)C)cc2)cc1`, the MIC was 0.25 µg/mL (Klebsiella aerogenes; DSM30053).
With `O=C1NC(=S)N/C1=C\c1ccc(-c2ccc(N(c3ccccc3)c3ccccc3)cc2)c2ccccc12` the MIC was over 1000 µg/mL (Streptococcus mutans; broth dilution; ATCC25175).
`CCCCCCC/C=C/C(=O)N1C(=O)/C(=C(\O)c2ccc(OCOCCOC)cc2)C(=O)C1CC(C)C` (stereo not drawn) has an MIC of 200 µg/mL (Stenotrophomonas maltophilia; ATCC13637).
The MIC of `O=C1NC(=S)S/C1=C\c1ccc(-c2ccc(N(c3ccccc3)c3ccccc3)cc2)cc1` is reported as 1000 µg/mL (Streptococcus mutans; broth dilution; ATCC25175).
`CCCCCCC/C=C/C(=O)N1C(=O)/C(=C(\O)CCCC)C(=O)C1CC(C)C` (stereo not drawn) has an MIC of over 200 µg/mL (Stenotrophomonas maltophilia; ATCC13637).
